Test results: ChEMBL document CHEMBL1122622, “Carbocyclic analogues of xylofuranosylpurine nucleosides. Synthesis and antitumor activity” (J Med Chem, 1984)

Substrate: Nc1ncnc2c1ncn2[C@@H]1O[C@H](CO)[C@@H](O)[C@H]1O
Test: Compound was evaluated for the kinetic constant on adenosine deaminase and expressed as Km
How it was run: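 Calf intestinal adenosine deaminase (type III). Adenosine was mixed with a range of test compound concentrations in 1 mL 0.05 M phosphate buffer, pH 7.5, at 25 °C. Reactions were started with 20 milliunits of enzyme, and deamination was followed as the fall in absorbance at 265 nm. Kinetic constants came from Wilkinson analysis, with each point the mean of triplicates.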

B1: Adenosine deaminase (Mus musculus), P03958 (protein)
chain: MAQTPAFNKPKVELHVHLDGAIKPETILYFGKKRGIALPADTVEELRNIIGMDKPLSLPGFLAKFDYYMPVIAGCREAIKRIAYEFVEMKAKEGVVYVEVRYSPHLLANSKVDPMPWNQTEGDVTPDDVVDLVNQGLQEGEQAFGIKVRSILCCMRHQPSWSLEVLELCKKYNQKTVVAMDLAGDETIEGSSLFPGHVEAYEGAVKNGIHRTVHAGEVGSPEVVREAVDILKTERVGHGYHTIEDEALYNRLLKENMHFEVCPWSSYLTGAWDPKTTHAVVRFKNDKANYSLNTDDPLIFKSTLDTDYQMTKKDMGFTEEEFKRLNINAAKSSFLPEEEKKELLERLYREYQ
Question: How did the Km turn out when B1 was run?
Answer: The Km was 7.8 µM.
